This is an account of results in ChEMBL document CHEMBL1772983, “Bioactive sesqui- and diterpenoids from the Argentine liverwort Porella chilensis” (2011).

Each structure is given as a SMILES string. Active and inactive are the calls of the source. The rule behind the calls is not given here.

Assay [1] has as its system Pseudomonas aeruginosa. Put plainly: Inhibition of Pseudomonas aeruginosa ATCC 27853 biofilm formation at 16.4 uM after 24 hrs using crystal violet staining by spectrophotometry analysis relative to control. It counts as functional. The conditions noted are these: ATCC 27853, 24 h. In a few lines: (§1)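 ATCC 27853 culture diluted to 10% (v/v) in LB and dosed from DMSO–water (1:1) stocks of 1 or 0.1 mg/mL (10 µL into 190 µL), 8 replicates, vehicle control. After 24 h at 37 °C, liquid discarded and wells washed three times with PBS. Stained with 0.1% crystal violet for 20 min, rinsed with water, dye eluted with absolute EtOH, A540 read. Mean ± SD, Student's t-test.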

The test system of assay [2] is Pseudomonas aeruginosa. The assay can be described thus: Inhibition of quorum sensing activity in Pseudomonas aeruginosa ATCC 27853 assessed as N-acylhomoserin lactones production at 5 to 50 ug/ml after 24 hrs by measuring beta-galactosidase activity by spectrophotometry.
The test system of assay [3] is Pseudomonas aeruginosa. The assay can be described thus: Inhibition of Pseudomonas aeruginosa ATCC 27853 biofilm formation at 5 to 50 ug/ml after 24 hrs using crystal violet staining by spectrophotometry analysis. It counts as functional, organism-based. In a few lines: as §1
For assay [4], the system named is Pseudomonas aeruginosa. Put plainly: Induction of Pseudomonas aeruginosa ATCC 27853 biofilm formation at 0.6 uM after 24 hrs using crystal violet staining by spectrophotometry analysis. It counts as functional, organism-based.
Assay [5] has as its system Pseudomonas aeruginosa. The assay can be described thus: Antibacterial activity against Pseudomonas aeruginosa ATCC 27853 assessed as growth inhibition at 5 ug/ml after 24 hrs by microplate assay relative to control. Format: functional. Particulars: ATCC 27853, 24 h, read-out: GI. The procedure, abridged:
(§2)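 Overnight P. aeruginosa ATCC 27853 culture diluted to 10% (v/v) in LB medium. 190 µL of culture plus 10 µL of 1 or 0.1 mg/mL stock in DMSO–water (1:1), giving 50 or 5 µg/mL. 8 replicates; vehicle-only negative control. Incubated 37 °C, 24 h; growth read as OD600. Mean ± SD, Student's t-test, p ≤ 0.05.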

Assay [6] has as its system Pseudomonas aeruginosa. Put plainly: Antibacterial activity against Pseudomonas aeruginosa ATCC 27853 assessed as growth inhibition at 5 ug/ml by microplate assay. It counts as functional. In a few lines: as §2
Assay [7] concerns Pseudomonas aeruginosa. Put plainly: Inhibition of quorum sensing activity in Pseudomonas aeruginosa ATCC 27853 assessed as N-acylhomoserin lactones production at 5 ug/ml after 24 hrs by measuring beta-galactosidase activity by spectrophotometry.
The subject of assay [8] is Pseudomonas aeruginosa. The assay can be described thus: Inhibition of quorum sensing activity in Pseudomonas aeruginosa ATCC 27853 assessed as N-acylhomoserin lactones production at 5 ug/ml after 24 hrs by measuring beta-galactosidase activity by spectrophotometry relative to control. More on the design: scale not given: the % may be the effect or the level left.
The test system of assay [9] is Pseudomonas aeruginosa. The assay can be described thus: Antibacterial activity against Pseudomonas aeruginosa ATCC 27853 assessed as growth inhibition by microplate assay. Format: functional, organism-based. In a few lines:
as §2

In assay [10] the test system is Pseudomonas aeruginosa. The assay can be described thus: Antibacterial activity against Pseudomonas aeruginosa ATCC 27853 assessed as growth inhibition at 50 ug/ml by microplate assay relative to control. It counts as functional. The conditions noted are these: read-out: GI. In a few lines: as §2
Assay [11] deals with Pseudomonas aeruginosa. The assay can be described thus: Antibacterial activity against Pseudomonas aeruginosa ATCC 27853 assessed as growth inhibition at 5 to 50 ug/ml after 24 hrs by microplate assay. It counts as functional, organism-based. In a few lines: as §2
Assay [12] relates to Pseudomonas aeruginosa. The assay can be described thus: Induction of Pseudomonas aeruginosa ATCC 27853 biofilm formation at 50 ug/ml after 24 hrs using crystal violet staining by spectrophotometry analysis relative to control. It counts as functional. In a few lines: as §1
Assay [13] has as its system Pseudomonas aeruginosa. Put plainly: Antibacterial activity against Pseudomonas aeruginosa ATCC 27853 assessed as increase in bacterial growth at 50 ug/ml by microplate assay relative to control. Format: functional. The procedure, abridged:
as §2

Assay [14] has as its system Pseudomonas aeruginosa. The assay can be described thus: Induction of quorum sensing in Pseudomonas aeruginosa ATCC 27853 assessed as N-acylhomoserin lactones production at 50 ug/ml after 24 hrs by measuring beta-galactosidase activity by spectrophotometry.
Assay [15] has as its system Pseudomonas aeruginosa. The assay can be described thus: Antibacterial activity against Pseudomonas aeruginosa ATCC 27853 assessed as increase in bacterial growth at 5 to 50 ug/ml by microplate assay. It counts as functional, organism-based. The procedure, abridged:
as §2

Assay [16] has as its system Pseudomonas aeruginosa. The assay can be described thus: Inhibition of Pseudomonas aeruginosa ATCC 27853 biofilm formation at 5 ug/ml after 24 hrs using crystal violet staining by spectrophotometry analysis relative to control. It counts as functional. In a few lines: as §1
The subject of assay [17] is Pseudomonas aeruginosa. The assay can be described thus: Inhibition of quorum sensing activity in Pseudomonas aeruginosa ATCC 27853 assessed as N-acylhomoserin lactones production at 16.4 uM after 24 hrs by measuring beta-galactosidase activity by spectrophotometry. More on the design: scale not given: the % may be the effect or the level left.
Assay [18] deals with Pseudomonas aeruginosa. The assay can be described thus: Inhibition of Pseudomonas aeruginosa ATCC 27853 biofilm formation at 50 ug/ml after 24 hrs using crystal violet staining by spectrophotometry analysis relative to control. The conditions noted are these: ATCC 27853, 24 h.
Assay [19] relates to Pseudomonas aeruginosa. The assay can be described thus: Inhibition of Pseudomonas aeruginosa ATCC 27853 biofilm formation at 5 ug/ml after 24 hrs using crystal violet staining by spectrophotometry analysis. Particulars: ATCC 27853, 24 h. Format: functional. In a few lines:
as §1

What is called inhibition is how much of the control response was suppressed. In turn, `CC1(C)[C@@H]2[C@@H]3[C@H](CC[C@@]3(C)O)[C@@](C)(O)CC[C@@H]21` displayed an inhibition at 16.4 µM with Pseudomonas aeruginosa [1] of 37%. Besides, the inhibition with Pseudomonas aeruginosa [2] came to 80%. In addition, the inhibition result in the assay with Pseudomonas aeruginosa [3] is “Active”. Also, in the assay with Pseudomonas aeruginosa [4], the biofilm induction entry is “inactive”. Moreover, in the assay with Pseudomonas aeruginosa [5], the inhibition of growth at 5 µg/mL came to 24%.

Take `CC[C@H]1OC(=O)[C@H](C)[C@@H](O[C@H]2C[C@@](C)(OC)[C@@H](O)[C@H](C)O2)[C@H](C)[C@@H](O[C@@H]2O[C@H](C)C[C@H](N(C)C)[C@H]2O)[C@](C)(O)C[C@@H](C)CN(C)[C@H](C)[C@@H](O)[C@]1(C)O`: the “growth inhibition (GI)” value with Pseudomonas aeruginosa [6] was “inactive”. For the same molecule, the inhibition in the assay on Pseudomonas aeruginosa [7] was determined as 76%. For the same molecule, the Activity in the assay with Pseudomonas aeruginosa [8] is 76%.

Take `CC(C)[C@H]1CC[C@]2(C)C[C@]3(O)C(=CC(=O)[C@H]3C)[C@@H](C)CC[C@@H]12` [ANADENSIN]: the “growth inhibition (GI)” value with Pseudomonas aeruginosa [9] is “Dose-dependent effect”. This molecule also came in with an inhibition at 16.4 µM with Pseudomonas aeruginosa [1] of 47%. For the same molecule, in the assay with Pseudomonas aeruginosa [10], the inhibition of growth at 50 µg/mL turned out to be 16%. Also, the inhibition entry with Pseudomonas aeruginosa [2] and in the assay with Pseudomonas aeruginosa [3] was “Active” throughout. Further, the “growth inhibition (GI)” value in the assay on Pseudomonas aeruginosa [11] is “Active”. In the assay on Pseudomonas aeruginosa [4], the biofilm induction entry is “inactive”.

In the case of `CC1=CC(=O)[C@@H]2[C@@H](C)CC[C@H]3[C@@H](C(C)C)CC[C@]3(C)C[C@@]12O`, in the assay with Pseudomonas aeruginosa [9], the “growth inhibition (GI)” value was “Dose-dependent effect”. For the same molecule, the figures for the Activity with Pseudomonas aeruginosa [12] and with Pseudomonas aeruginosa [13] were 95% and 15%, respectively. Moreover, the biofilm induction entry in the assay on Pseudomonas aeruginosa [4] was “inactive”. The outcome with Pseudomonas aeruginosa [14] was Active.

Turning to `C=CC1(O)CC[C@@]2(C)[C@H](C)CC[C@@]2(C)[C@@H]1C` (stereo not given in full), the result with Pseudomonas aeruginosa [15] was Active. In addition, the inhibition entry with Pseudomonas aeruginosa [2] and in the assay with Pseudomonas aeruginosa [3] was “Active” each time. Moreover, the “growth inhibition (GI)” value with Pseudomonas aeruginosa [11] is “Active”. For the same molecule, in the assay on Pseudomonas aeruginosa [4], the biofilm induction entry was “inactive”.

In turn, `C=C1CC[C@H]2[C@@H]([C@@H]3[C@@H]1CC[C@@]3(C)O)C2(C)C` showed an inhibition at 16.4 µM with Pseudomonas aeruginosa [1] of 41%. In addition, in the assay with Pseudomonas aeruginosa [6], the “growth inhibition (GI)” value was “Active”. In addition, in the assay with Pseudomonas aeruginosa [2], the inhibition was 33%. Besides, the inhibition entry in the assay on Pseudomonas aeruginosa [16] and with Pseudomonas aeruginosa [3] was “Active” in each case. Also, the Activity with Pseudomonas aeruginosa [17] worked out at 33%. Besides, the biofilm induction entry in the assay with Pseudomonas aeruginosa [4] was “inactive”.

In the assay with Pseudomonas aeruginosa [12], `CC(C)[C@H]1CC[C@]2(C)CC3=C(C(=O)C[C@@]3(C)O)[C@@H](C)CC[C@@H]12` showed an Activity of 93%. In addition, in the assay on Pseudomonas aeruginosa [4], the biofilm induction result was “inactive”. For the same molecule, the outcome in the assay with Pseudomonas aeruginosa [14] was Active.

On to `COC(=O)[C@@]12Cc3occc3C(=O)[C@]1(C)CC[C@H]2C`, for which the result in the assay with Pseudomonas aeruginosa [15] was Active. Besides, the inhibition result in the assay with Pseudomonas aeruginosa [2] was “inactive”. In addition, in the assay with Pseudomonas aeruginosa [11], the “growth inhibition (GI)” value was “inactive”. In addition, the biofilm induction result with Pseudomonas aeruginosa [4] was “inactive”.

Take `CC1=C2C[C@@]3(C)CC[C@H](C(C)C)[C@@H]3CC[C@H](C)[C@]2(O)CC1=O` [FUSICOAURITONE]: the “growth inhibition (GI)” value with Pseudomonas aeruginosa [9] is “Dose-dependent effect”. Further, in the assay with Pseudomonas aeruginosa [10], the inhibition of growth at 50 µg/mL was 25%. The molecule also yielded an Activity with Pseudomonas aeruginosa [12] of 105%. Besides, in the assay on Pseudomonas aeruginosa [4], the biofilm induction result is “inactive”. In addition, the outcome with Pseudomonas aeruginosa [14] was Active.

For `CC(=O)OC[C@@]12Cc3occc3C(=O)[C@]1(C)CC[C@H]2C` [NORPINGUISONE ACETATE], the result in the assay with Pseudomonas aeruginosa [15] was Active. This molecule came in with an inhibition at 5 µg/mL in the assay on Pseudomonas aeruginosa [16] (ATCC 27853, 24 h) of 20%. For the same molecule, the biofilm induction entry in the assay with Pseudomonas aeruginosa [4] is “inactive”. Moreover, in the assay with Pseudomonas aeruginosa [18], the inhibition at 50 µg/mL came to 27%.

Regarding `C[C@@H]1CC[C@@]2(C)C(=O)c3ccoc3C[C@@]12C`, the outcome in the assay with Pseudomonas aeruginosa [15] was Active. The inhibition entry with Pseudomonas aeruginosa [2] and in the assay on Pseudomonas aeruginosa [3] was “Active” throughout. For the same molecule, in the assay on Pseudomonas aeruginosa [11], the “growth inhibition (GI)” value is “Active”. In the assay with Pseudomonas aeruginosa [4], the biofilm induction entry was “inactive”.

`O=C(O)c1cn(C2CC2)c2cc(N3CCNCC3)c(F)cc2c1=O` [CIPROFLOXACIN] displayed an inhibition at 5 µg/mL in the assay with Pseudomonas aeruginosa [19] of 51%. Also, the inhibition of growth at 5 µg/mL in the assay on Pseudomonas aeruginosa [6] (read-out: GI) worked out at 73%.
